Experimental data published in ChEMBL document CHEMBL6134794, “Anti-Schistosomal activity and ADMET properties of 1,2,5-oxadiazinane-containing compound synthesized by visible-light photoredox catalysis” (RSC Med Chem, 2024).
Calls of active or inactive are those of the source. No cut-off for these calls is given here.

Experiments:
[1] = test system: Schistosoma mansoni; experiment: Anti-schistosomal activity against adult male Schistosoma mansoni assessed as motility by measuring measuring pairing and varied movement intensity using viability scale at 10 uM incubated for 24 hrs by inverted microscopic analysis; type: functional
[2] = test system: Schistosoma mansoni; experiment: Anti-schistosomal activity against adult male Schistosoma mansoni assessed as motility by measuring pairing and varied movement intensity using viability scale at 10 uM incubated for 1 hr by inverted microscopic analysis; type: functional
[3] = test system: Schistosoma mansoni; experiment: Anti-schistosomal activity against adult male Schistosoma mansoni assessed as motility by measuring pairing and varied movement intensity using viability scale at 10 uM incubated for 120 hrs by inverted microscopic analysis; type: functional
[4] = test system: Schistosoma mansoni; experiment: Anti-schistosomal activity against adult female Schistosoma mansoni assessed as motility by measuring full detachment with weak movement using viability scale at 10 uM incubated for 1 hr by inverted microscopic analysis; type: functional
Summary of the method: (§1)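 Adult worms freshly isolated from infected mice; cultured in RPMI 1640 with 5% FBS and penicillin/streptomycin, with or without compound (0.1, 1, 10 μM), at 37°C under 5% CO₂.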

[5] = test system: Schistosoma mansoni; experiment: Anti-schistosomal activity against adult female Schistosoma mansoni assessed as motility by measuring full detachment with weak movement using viability scale at 10 uM incubated for 24 hrs by inverted microscopic analysis; type: functional
[6] = test system: Schistosoma mansoni; experiment: Anti-schistosomal activity against adult female Schistosoma mansoni assessed as motility by measuring full detachment with weak movement using viability scale at 10 uM incubated for 120 hrs by inverted microscopic analysis; type: functional
[7] = Lipophilicity, logD of the compound in phosphate-buffered saline (PBS) at pH 7.4 at 100 uM incubated for 20 mins by UPLC analysis; type: physicochemical; settings: buffer, pH 7.4, 20 min
Summary of the method: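 Compound at 100 μM final in PBS with 1% DMSO. logD (pH 7.4) was derived from UPLC (BEH C18) retention times against standards of known logD. Mobile phase was ammonium acetate/acetonitrile, 2–98% B over 1 min at 0.8 mL/min.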

[8] = Apparent permeability in human Caco-2 cells at 25 uM incubated for 2 hrs by LC-MS/MS analysis; type: ADME, cell-based
Summary of the method: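 Compound at 25 µM in HBSS added to the apical side of cultured Caco-2 monolayers in transwells, with HBSS plus 1% BSA on the basolateral side. After 2 h both compartments were collected, acetonitrile-treated and centrifuged. Supernatants were quantified by LC-MS/MS and Papp calculated. "High" class means Papp above that of propranolol.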

[9] = Stability of the compound at pH 1.2 at 5 uM assessed as compound remaining incubated for 1 hrs by LC-MS/MS analysis relative to control; type: physicochemical; settings: buffer, read-out: Stability
Summary of the method: (§2)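 Compound at 5 μM in pH 1.2 dissolution test solution 1 or in PBS pH 7.4, held at 37 °C for 0, 1 and 5 h. Reactions were quenched with acetonitrile and centrifuged. Parent remaining was quantified by LC-MS/MS as a percentage of the 0 h sample.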

[10] = Stability of the compound at pH 1.2 at 5 uM assessed as compound remaining incubated for 5 hrs by LC-MS/MS analysis relative to control; type: physicochemical; settings: buffer, read-out: Stability; summary of the method: as §2
[11] = Stability of the compound in PBS at pH 7.4 at 5 uM assessed as compound remaining incubated for 1 hr by LC-MS/MS analysis relative to control; type: physicochemical; settings: read-out: Stability; summary of the method: as §2
[12] = Metabolic stability in human liver microsome assessed as compound remaining at 500 uM incubated for 10 mins in presence of NADPH and G6PDH by LC-MS/MS analysis; settings: liver microsomes
[13] = Metabolic stability in human liver microsome assessed as compound remaining at 500 uM incubated for 60 mins in presence of NADPH and G6PDH by LC-MS/MS analysis; settings: liver microsomes
[14] = Metabolic stability in mouse liver microsome assessed as compound remaining at 500 uM incubated for 10 mins in presence of NADPH and G6PDH by LC-MS/MS analysis; settings: liver microsomes
[15] = Metabolic stability in mouse liver microsome assessed as compound remaining at 500 uM incubated for 60 mins in presence of NADPH and G6PDH by LC-MS/MS analysis; settings: liver microsomes
[16] = Cardiotoxicity in human iPSC-CM cells assessed as effect on pulse waveform by measuring calcium ion influx at 20 uM incubated for 60 mins by fluorescent indicator analysis; type: toxicity, cell-based; settings: 1 h
Summary of the method: (§3)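 Human iPS cell-derived cardiomyocytes were seeded at 30,000 cells/well on gelatin and maintained 9 days. Cells were then stained with a Ca²⁺-sensitive cardiotoxicity dye kit. Ca²⁺ transients were recorded on an FDSS kinetic imager before and after compound addition.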

[17] = Cardiotoxicity in human iPSC-CM cells assessed as decrease in beat interval by measuring calcium ion influx at 20 uM incubated for 60 mins by fluorescent indicator analysis; type: toxicity, cell-based; settings: 1 h; summary of the method: as §3
[18] = Cardiotoxicity in human iPSC-CM cells assessed as effect on pulse waveform by measuring calcium ion influx at 2 uM incubated for 60 mins by fluorescent indicator analysis; type: toxicity, cell-based; settings: 1 h; summary of the method: as §3
[19] = Cardiotoxicity in human iPSC-CM cells assessed as decrease in beat interval by measuring calcium ion influx at 2 uM incubated up to 30 mins by fluorescent indicator analysis; type: toxicity, cell-based; settings: 0.5 h; summary of the method: as §3
[20] = Cardiotoxicity in human iPSC-CM cells assessed as effect on beat interval by measuring calcium ion influx at 2 uM measured within 60 mins by fluorescent indicator analysis; type: toxicity, cell-based; settings: 1 h; summary of the method: as §3
[21] = Cardiotoxicity in human iPSC-CM cells assessed as effect on pulse waveform by measuring calcium ion influx at 0.2 uM incubated for 60 mins by fluorescent indicator analysis; type: toxicity, cell-based; settings: 1 h; summary of the method: as §3
[22] = Cardiotoxicity in human iPSC-CM cells assessed as effect on beat intervals by measuring calcium ion influx at 0.2 uM incubated for 60 mins by fluorescent indicator analysis; type: toxicity, cell-based; settings: 1 h; summary of the method: as §3
[23] = test system: Schistosoma mansoni; experiment: Anti-schistosomal activity against adult male Schistosoma mansoni assessed as worm death at 10 uM incubated for 1 to 120 hrs by inverted microscopic analysis; type: functional, organism-based; settings: time 1-120 hrs; summary of the method: as §1
[24] = test system: HeLa; experiment: Cytotoxicity against human HeLa cells assessed as cell viability at 10 uM incubated for 48 hrs by absorbance based WST-8 assay (reference value: 100 %); type: functional; settings: read-out: Activity
Summary of the method: (§4)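 HeLa cells seeded at 1,000 cells/well and exposed to compound at 10, 20 or 30 μM for 2 days. WST-8 absorbance was read at 405 nm. Viability is expressed relative to DMSO-treated wells (100%).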

[25] = test system: Schistosoma mansoni; experiment: Anti-schistosomal activity against adult female Schistosoma mansoni assessed as motility by measuring pairing and varied movement intensity using viability scale at 10 uM incubated for 1 hr by inverted microscopic analysis; type: functional
[26] = test system: Schistosoma mansoni; experiment: Anti-schistosomal activity against adult female Schistosoma mansoni assessed as motility by measuring pairing and varied movement intensity using viability scale at 10 uM incubated for 24 hrs by inverted microscopic analysis; type: functional
[27] = test system: Schistosoma mansoni; experiment: Anti-schistosomal activity against adult female Schistosoma mansoni assessed as motility by measuring pairing and varied movement intensity using viability scale at 10 uM incubated for 120 hrs by inverted microscopic analysis; type: functional
[28] = Stability of the compound in PBS at pH 7.4 at 5 uM assessed as compound remaining incubated for 5 hrs by LC-MS/MS analysis relative to control; type: physicochemical; settings: read-out: Stability; summary of the method: as §2
[29] = Cardiotoxicity in human iPSC-CM cells assessed as effect on pulse waveform by measuring calcium ion influx at 0.2 to 20 uM incubated for 60 mins by fluorescent indicator analysis; type: toxicity, cell-based; settings: 1 h, dose 0.2-20 µM; summary of the method: as §3
[30] = Cardiotoxicity in human iPSC-CM cells assessed as effect on beat intervals by measuring calcium ion influx at 0.2 to 20 uM incubated for 60 mins by fluorescent indicator analysis; type: toxicity, cell-based; settings: 1 h, dose 0.2-20 µM; summary of the method: as §3
[31] = test system: Schistosoma mansoni; experiment: Anti-schistosomal activity against adult female Schistosoma mansoni assessed as worm death at 10 uM incubated for 1 to 120 hrs by inverted microscopic analysis; type: functional, organism-based; settings: time 1-120 hrs; summary of the method: as §1
[32] = test system: HeLa; experiment: Cytotoxicity against human HeLa cells assessed as cell viability at 30 uM incubated for 48 hrs by absorbance based WST-8 assay (reference value: 100 %); type: functional; settings: read-out: Activity; summary of the method: as §4

O=C(C1CCCCC1)N1CON2CCc3ccccc3C2C1 (stereo not given)
Activity [1]: 3
Activity [2]: 3
Activity [3]: 3
Activity [4]: 2
Activity [5]: 2
Activity [6]: 2.3
logD [7]: 4.1
Papp at 2 h, 25 µM [8]: 30.5 ×10⁻⁶ cm/s
remaining at 1 h, 5 µM [9]: 95.1%
remaining at 5 h, 5 µM [10]: 94.9%
remaining at 1 h, 5 µM [11]: 95.2%
remaining at 10 min, 500 µM [12]: 47.3%
remaining at 1 h, 500 µM [13]: 5.9%
remaining at 10 min, 500 µM [14]: 2.7%
remaining at 1 h, 500 µM [15]: 0.2%
Activity [16]: Non-toxic
Activity [17]: Toxic
Activity [18]: Non-toxic
Activity [19]: Toxic
Activity [20]: Non-toxic
Activity [21]: Non-toxic
Activity [22]: Non-toxic
Activity [23]: inactive
viability at 10 µM [24]: 93.1%

O=C(C1CCCCC1)N1CC(=O)N2CCc3ccccc3C2C1 (stereo not given) [PRAZIQUANTEL]
Activity [1]: 3.7
Activity [2]: 3.7
Activity [3]: 3.3
Activity [25]: 3.7
Activity [26]: 3.3
Activity [27]: 3.3
Papp at 2 h, 25 µM [8]: 37.3 ×10⁻⁶ cm/s
remaining at 1 h, 5 µM [9]: 93.1%
remaining at 5 h, 5 µM [10]: 95%
remaining at 1 h, 5 µM [11]: 103%
remaining at 5 h, 5 µM [28]: 100%
Activity [29]: Non-toxic
Activity [30]: Non-toxic
Activity [23]: inactive
Activity [31]: inactive
viability at 30 µM [32]: 97.1%
